ChEMBL document CHEMBL1148693, “Expeditious and convenient synthesis of pregnanes and its glycosides as potential anti-dyslipidemic and anti-oxidant agents” (2007)

Experiments:
Type in all cases: functional
[1] = Hydroxy radical scavenging activity assessed by measuring malondialdehyde produced at 400 ug/kg by thiobarbituric acid method; conditions: in the assay text read “400 ug/ml” for “400 ug/kg”
Procedure, shortened: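 Non-enzymic hydroxyl-radical generation: deoxyribose 2.8 mM, FeSO4 2 mM, sodium ascorbate 2.0 mM and H2O2 2.8 mM in 50 mM KH2PO4, pH 7.4. Run with or without test compound at […], 37 °C for 90 min. Compared with compound-free reaction by Student's t-test.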

[2] = Superoxide radical scavenging activity assessed by measuring formazone produced at 400 ug/kg; conditions: in the assay text read “400 ug/ml” for “400 ug/kg”
Procedure, shortened: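 Superoxide generated enzymatically with xanthine ([…]), xanthine oxidase (0.04 U) and nitroblue tetrazolium, in 100 mM phosphate buffer, pH 8.2. Samples were sonicated in buffer and added at […], 37 °C for 30 min. Stopped with 0.5 mL glacial acetic acid; formazan read at 560 nm. Percent inhibition from ε 7.2×10³ M⁻¹cm⁻¹.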

Rattus norvegicus [3] = assay: Decrease in phospholipid level in WR-1339-induced hyperlipidemic rat plasma at 400 mg/kg, po; design: scale not given: the % may be the effect or the level left
Procedure, shortened: (§1)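 Male adult Charles Foster rats (200–225 g), six per group. Triton WR-1339 400 mg/kg b.w. ip; treatment suspended in water with 0.2% w/v gum acacia, given po at the same time; diet withdrawn. Vehicle controls were included. After 18 h, under thiopentone anaesthesia, retro-orbital blood was collected into EDTA. Plasma was diluted 1:3 in saline and assayed enzymatically on an autoanalyzer. Percent change vs triton-only group, Student's t-test.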

Rattus norvegicus [4] = assay: Decrease in total cholesterol level in WR-1339-induced hyperlipidemic rat plasma at 400 mg/kg, po; design: scale not given: the % may be the effect or the level left; procedure, shortened: as §1
Rattus norvegicus [5] = assay: Decrease in triglyceride level in WR-1339-induced hyperlipidemic rat plasma at 400 mg/kg, po; design: scale not given: the % may be the effect or the level left; procedure, shortened: as §1
Rattus norvegicus [6] = assay: Decrease in total cholesterol level in WR-1339-induced hyperlipidemic rat plasma at 100 mg/kg, po; design: scale not given: the % may be the effect or the level left; procedure, shortened: as §1
Rattus norvegicus [7] = assay: Decrease in phospholipid level in WR-1339-induced hyperlipidemic rat plasma at 100 mg/kg, po; design: scale not given: the % may be the effect or the level left; procedure, shortened: as §1
Rattus norvegicus [8] = assay: Decrease in triglyceride level in WR-1339-induced hyperlipidemic rat plasma at 100 mg/kg, po; design: scale not given: the % may be the effect or the level left; procedure, shortened: as §1

Row | Compound | Activity [1] | Activity [2] | Activity (Rattus norvegicus [3]) | Activity (Rattus norvegicus [4]) | Activity (Rattus norvegicus [5]) | Activity (Rattus norvegicus [6]) | Activity (Rattus norvegicus [7]) | Activity (Rattus norvegicus [8])
1 | CC(=O)C1=CC[C@H]2[C@@H]3CC=C4C[C@@H](OC(=O)c5ccccc5Cl)CC[C@]4(C)[C@H]3CC[C@]12C | 35.01 nmol/h | 14.33 nmol/min | -17% | -21% | -14% | – | – | –
2 | CC(=O)OC[C@H]1O[C@H](OCCO[C@@H]2C[C@H]3[C@@H]4CC=C5C[C@@H](O)CC[C@]5(C)[C@H]4CC[C@]3(C)[C@H]2C(C)=O)[C@@H](OC(C)=O)[C@@H](OC(C)=O)[C@@H]1OC(C)=O | 35.05 nmol/h | 13.22 nmol/min | – | – | – | – | – | –
3 | CC(=O)OCCO[C@@H]1C[C@H]2[C@@H]3CC=C4C[C@@H](OC(C)=O)CC[C@]4(C)[C@H]3CC[C@]2(C)[C@H]1C(C)=O | 41.5 nmol/h | 21.5 nmol/min | -13% | -13% | -16% | – | – | –
4 | C[C@H](O)[C@H]1[C@H](OCCO)C[C@H]2[C@@H]3CC=C4C[C@@H](O)CC[C@]4(C)[C@H]3CC[C@]12C | 31.09 nmol/h | 9.33 nmol/min | -25% | -23% | -26% | – | – | –
5 | CC(=O)OCCO[C@@H]1C[C@H]2[C@@H]3CC=C4C[C@@H](OC(C)=O)CC[C@]4(C)[C@H]3CC[C@]2(C)[C@H]1[C@H](C)OC(C)=O | 33.9 nmol/h | 12.63 nmol/min | -14% | -18% | -13% | – | – | –
6 | C/C(=N\OCCCCCBr)C1=CC[C@H]2[C@@H]3CC=C4C[C@@H](O)CC[C@]4(C)[C@H]3CC[C@]12C | 38.52 nmol/h | 15.33 nmol/min | -5% | -4% | -5% | – | – | –
7 | CC(=O)C1=CC[C@H]2[C@@H]3CC=C4C[C@@H](OC(=O)c5ccc(Cl)cc5)CC[C@]4(C)[C@H]3CC[C@]12C | 27.16 nmol/h | 11.1 nmol/min | -27% | -27% | -25% | – | – | –
8 | CC(=O)O[C@@H]1[C@@H](OC(C)=O)[C@H](C)O[C@@H](OCCO[C@@H]2C[C@H]3[C@@H]4CC=C5C[C@@H](O)CC[C@]5(C)[C@H]4CC[C@]3(C)[C@H]2C(C)=O)[C@@H]1OC(C)=O | 39.02 nmol/h | 12.8 nmol/min | – | – | – | – | – | –
9 | CC(=O)[C@H]1[C@H](OCCO)C[C@H]2[C@@H]3CC=C4C[C@@H](O)CC[C@]4(C)[C@H]3CC[C@@]21C | 36.12 nmol/h | 7.83 nmol/min | -8% | -13% | -11% | – | – | –
10 | Cc1ccc(C)c(OCCCC(C)(C)C(=O)O)c1 [GEMFIBROZIL] | – | – | – | – | – | -37% | -36% | -32%
